Experimental data from ChEMBL document CHEMBL3769301, “Novel cis-selective and non-epimerisable C3 hydroxy azapodophyllotoxins targeting microtubules in cancer cells” (Eur J Med Chem, 2016).
Calls of active or inactive are those of the source. No cut-off for these calls is given here.

Experiments:
Assay type in all cases: cell-based
MCF7 [1] = experiment: Induction of microtubule cytoskeleton destabilization in human MCF7 cells assessed as accumulation of binucleate cells at 250 nM after 6 hrs by Hoechst 33342 staining-based confocal fluorescence microscopy
Summary of the method: (§1)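 MCF-7 cells in RPMI 1640 with 10% FBS were grown on glass coverslips for 42 h to 70–80% confluency. They were exposed to 250 nM compound or 0.01% DMSO for 6 h, then fixed in methanol at −20 °C for 10 min. Staining used anti-α-tubulin (1:2000) with Alexa488 secondary (1:400) and Hoechst 33342 (1 μg/ml), imaged by confocal microscopy (63x oil). There were three independent experiments, each in duplicate.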

MCF7 [2] = experiment: Induction of microtubule cytoskeleton destabilization in human MCF7 cells assessed as uncongressed/misaligned chromosomes at 250 nM after 6 hrs by Hoechst 33342 staining-based confocal fluorescence microscopy; summary of the method: as §1
MCF7 [3] = experiment: Induction of microtubule cytoskeleton destabilization in human MCF7 cells assessed as abberation in spindle morphology and polarity at 250 nM after 6 hrs by Hoechst 33342 staining-based confocal fluorescence microscopy; summary of the method: as §1
MCF7 [4] = experiment: Inhibition of microtubule cytoskeleton polymerization in human MCF7 cells assessed as repolymerization at 250 nM pretreated for 6 hrs followed by incubation for 30 mins on ice then rewarmed to 37 degC for 30 mins by Hoechst 33342 staining-based confocal fluorescence microscopy
Summary of the method: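 Pre-treatment: MCF-7 cells on coverslips were exposed to 250 nM compound or 0.01% DMSO for 6 h, then held at 4 °C on ice for 30 min. One set was fixed after cold depolymerisation; the others were returned to 37 °C/5% CO2 for 30 min to repolymerise. Cells were fixed in −20 °C methanol, stained for α-tubulin and Hoechst, and imaged by confocal microscopy. There were three independent experiments.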

MCF7 [5] = experiment: Induction of microtubule cytoskeleton destabilization in human MCF7 cells assessed as shorter and more disorderd microtubule at 250 nM after 6 hrs by Hoechst 33342 staining-based confocal fluorescence microscopy; summary of the method: as §1
MCF7 [6] = experiment: Induction of microtubule cytoskeleton destabilization in human MCF7 cells assessed as nuclear atypia at 250 nM after 6 hrs by Hoechst 33342 staining-based confocal fluorescence microscopy; summary of the method: as §1
MCF7 [7] = experiment: Induction of microtubule cytoskeleton destabilization in human MCF7 cells assessed as pyknosis at 250 nM after 6 hrs by Hoechst 33342 staining-based confocal fluorescence microscopy; summary of the method: as §1
MCF7 [8] = experiment: Inhibition of microtubule cytoskeleton polymerization in human MCF7 cells assessed as repolymerization at 250 nM cells preincubated on ice followed rewarmed to 37 degC in presence of compound for 30 mins by Hoechst 33342 staining-based confocal fluorescence microscopy
Summary of the method: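 No pre-treatment: after 42 h on coverslips, MCF-7 cells were held on ice for 30 min to depolymerise microtubules. A cold control set was fixed at once; the rest were rewarmed for 30 min at 37 °C/5% CO2 with 250 nM compound or 0.01% DMSO. All were fixed in methanol at −20 °C, stained for α-tubulin and Hoechst, and examined by confocal imaging. There were three independent experiments.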

| Compound | Activity (MCF7 [1]) | Activity (MCF7 [2]) | Activity (MCF7 [3]) | inhibition (MCF7 [4]) | Activity (MCF7 [5]) | Activity (MCF7 [6]) | Activity (MCF7 [7]) | inhibition (MCF7 [8]) |
| --- | --- | --- | --- | --- | --- | --- | --- | --- |
| O=C1OC[C@]2(O)Nc3c(c4cccnc4c4ncccc34)[C@@H](c3ccccc3OC(F)(F)F)[C@H]12 (mixture of isomers) | Active | Active | Active | inactive | Active | Active | Active | inactive |
| COc1cc([C@@H]2c3cc4c(cc3[C@H](O)[C@H]3COC(=O)[C@H]23)OCO4)cc(OC)c1OC |  |  |  |  |  | Active | Active |  |
| O=C1OC[C@]2(O)Nc3c(c4cccnc4c4ncccc34)[C@@H](c3ccccc3C(F)(F)F)[C@@H]12 (mixture of isomers) | Active | Active | Active | inactive | Active | Active | Active | inactive |
